EBV gp42 block: Epstein-Barr virus gp42 inhibitors, primary screen, biochemical, uHTS, fluorescence polarization | Fluorescence polarization binding assay, mP read-out | Glycoprotein 42 (Epstein-Barr virus (strain AG876)), Q1HVG2 | inhibition, % (tested at 21.74 µM) | 220,000 tested, 0.42% active; in the data active means inhibition above about 50%
Target sequence (Q1HVG2 whole entry, looked up): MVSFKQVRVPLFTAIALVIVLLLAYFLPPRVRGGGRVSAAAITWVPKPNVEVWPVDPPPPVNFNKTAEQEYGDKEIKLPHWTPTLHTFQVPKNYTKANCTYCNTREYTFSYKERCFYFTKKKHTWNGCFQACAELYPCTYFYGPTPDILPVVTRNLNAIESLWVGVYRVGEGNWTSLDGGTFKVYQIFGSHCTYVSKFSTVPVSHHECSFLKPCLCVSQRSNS
core dimer inh: inhibitors of HCV core protein dimerization, primary screen, biochemical, TR-FRET, high-throughput | inhibition, % at 5 µM | TR-FRET GST/Flag-core106 dimerization, 1536-well | 300,000 tested, 0.33% active;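 active means inhibition above the mean of all tested compounds plus 3 SD, set per screening campaign, cut at about 45% in these data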
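Assay system: tagged HCV core106 pair (GST and Flag); medium: KF-containing HEPES buffer, pH 7.45, DTT, CHAPS, BSA; also added: Eu donor and XL665 acceptor anti-tag antibodies; dosing: 5 µM single dose; timing: compound-protein-antibody incubation 4 h at 22.5 °C; signal: TR-FRET 671 and 617 nm emission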
MEX-5 binding: MEX-5 zinc finger RNA-binding disruptors – biochemical, C. elegans, fluorescence polarization, MLPCN library, primary screen; Zinc finger protein mex-5 (Caenorhabditis elegans), Q9XUB2; MEX-5/FITC-TCR2 RNA binding; stronger effect = lower value; activity score (negative = inhibition of binding), % at 10 µM; 300,000 tested, 0.38% active; AID 1832, 2009;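 active means inhibition past about -25% in most replicates, and total fluorescence under double the plate's negative control median, limit read from the data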;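 further: 0% = DMSO and -100% = 5 µM competing unlabeled TCR2 RNA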
EBNA-1 inhibitor: EBNA-1 DNA-binding inhibitors, primary screen, biochemical, fluorescence polarization; inhibition, % at 14.8 µM; 300,000 tested, 0.34% active; AID 1950, 2009; in the data active means inhibition above about 28%
HCV NS3 hel inh: inhibitors of HCV NS3 helicase, primary screen, biochemical, Cy5 molecular beacon fluorescence; Hepatitis C virus NS3 helicase; NS3 helicase DNA unwinding; inhibition, % at 10.9 µM; 290,000 tested, 0.56% active; AID 1800, 2009;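 active means inhibition above the mean of all tested compounds plus 3 SD, set per campaign, cut at about 35% in these data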;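 further: 0% = DMSO wells and 100% = thioflavine S control wells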
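assay system = NS3 helicase fragment of HCV | buffer or medium = MOPS pH 6.5, MgCl2, DTT, Tween20, BSA | timing = 60 min unwinding reaction at 25 °C after ATP addition | signal = Cy5 beacon fluorescence read at start and 1 h | read-out basis = % inhibition of unwinding | control set = low DMSO, high thioflavine S at 110 µM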
ZTA counter: blocks Epstein-Barr virus ZTA, an EBNA-1 counter-screen. P03206. ZTA-DNA binding, fluorescence polarization. inhibition, % at 11 µM. 320,000 tested, 0.15% active. AID 2234; in the data active means inhibition above about 33%
Target sequence (P03206 whole entry, looked up): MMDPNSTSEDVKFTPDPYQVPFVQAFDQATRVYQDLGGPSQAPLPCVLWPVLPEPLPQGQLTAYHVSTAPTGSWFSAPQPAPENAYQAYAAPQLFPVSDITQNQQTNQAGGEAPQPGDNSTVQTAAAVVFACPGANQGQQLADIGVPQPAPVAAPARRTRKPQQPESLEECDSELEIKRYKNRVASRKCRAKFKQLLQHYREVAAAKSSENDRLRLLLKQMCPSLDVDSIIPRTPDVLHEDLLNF
EBNA-1 inh conf: EBNA-1 DNA-binding inhibitors, retest, confirmation, biochemical, fluorescence polarization, triplicate. inhibition, % at 14.8 µM. shares compounds with EBNA-1 inhibitor. Recombinant EBNA-1 DBD, Cy5-DNA fluorescence polarization. 830 tested, 35% active;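 active means mean inhibition across replicates above a set limit taken from the earlier primary screen, cut at about 28% in these data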;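 further: plate controls were EBNA-1 protein with DMSO for no effect and wells lacking EBNA-1 for full effect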
ZTA DNA inh trip: EBV Zta DNA binding inhibitors, counter-screen for EBNA-1 inhibitor project, biochemical, fluorescence polarization, triplicate; shares compounds with EBNA-1 inhibitor; Zta-ZRE DNA binding, Cy5 fluorescence polarization; inhibition, % at 11.1 µM; 830 tested, under 10 active; AID 2328, 2010;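 active means mean inhibition over triplicates above a set limit taken from the primary EBNA-1 screen, cut at about 37% in these data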;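 further: purified full length Zta protein with Cy5 labeled ZRE DNA probe; 0% = Zta with DMSO and 100% = wells lacking Zta protein; inhibitors lower polarization by freeing the labeled DNA probe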
An asterisk follows results filed as active; · = no result given. Only some compounds are listed: those with a hit (about 1.7% of all), similar ones and a draw of the others.

SMILES	EBV gp42 block	core dimer inh	MEX-5 binding	EBNA-1 inhibitor	HCV NS3 hel inh	ZTA counter	EBNA-1 inh conf	ZTA DNA inh trip
COc1ccc2nc(NC(=O)CSc3nnc(C)s3)sc2c1	-12	3	0	29*	-6	-8	7	-1
O=C1S/C(=C\c2ccccc2)C(=O)N1CC(O)Cn1c2ccccc2c2ccccc21 (stereo unspecified)	-15	0	0	30*	-12	1	9	11
CN(C(=O)CN(C)S(=O)(=O)c1ccc(F)cc1)c1c(N)n(Cc2ccccc2)c(=O)[nH]c1=O	·	-3	-1	1	·	7	·	·
CC(=O)c1sc(NC(=O)COc2ccc(Br)cc2)nc1C	-48	-69	-8	43*	-2	-2	18	-1
Cc1cccc(NC(=O)CNC(=O)COc2ccc(C(=O)c3ccc(F)cc3)cc2)c1C	5	-7	-1	41*	-5	-18	6	-2
C=CCC1NS(=O)(=O)OC(CCc2ccccc2)C1O (stereo unspecified)	·	-13	3	10	26	-1	·	·
CCOc1cc(C(=O)OCC(=O)c2c(N)n(C)c(=O)n(C)c2=O)cc(OCC)c1OCC	-15	6	2	76*	-3	-1	61*	1
CCOC(=O)Cc1csc(NC(=O)CSc2nc(N)c3c(C)c(C)sc3n2)n1	0	2	-1	169*	-7	3	7	5
CCN(CC)C(=O)C1CCCN(C(=O)c2cc(COc3cccc(OC)c3)on2)C1 (stereo unspecified)	·	-3	-2	-4	-1	2	·	·
Cc1ccc2[nH]c(=O)c(CN(Cc3cccs3)C(=S)NCC3CCCO3)cc2c1 (stereo unspecified)	-4	1	0	44*	-3	9	17	-5
Cc1cccn2c(=O)c(C=NCCO)c(Nc3ccc(Cl)cc3)nc12	-12	-1	-1	8	7	-19	·	·
Cc1oc(-c2ccccc2)nc1C(=O)Nc1nccs1	-13	4	-3	52*	2	11	0	0
O=c1c(C(c2ccccc2)c2c(O)sc3ccccc3c2=O)c(O)sc2ccccc12	7	19	0	60*	24	23	38*	39*
COc1cc(C(=O)OCCc2cc3ccccc3c(=O)o2)cc(OC)c1OC	·	·	·	·	·	10	·	·
CC(C)N(C(=O)N1CCN(c2ccnc3cc(Cl)ccc23)CC1)C(C)C	·	·	-2	·	-8	·	·	·
CCOC(=O)c1ccc(N/C=C/C(=O)C(C)(C)C)cc1	9	4	-1	4	2	-9	·	·
NS(=O)(=O)c1ccc(CCNC(=O)C2CCC(CNS(=O)(=O)c3ccc(Br)s3)CC2)cc1 (stereo unspecified)	5	-4	1	59*	1	-13	24	-6
CSCCC(NC(=O)c1ccccc1Br)C(=O)N1CCN(C(C)=O)CC1 (stereo unspecified)	·	·	·	·	·	8	·	·
O=C(O)c1cc(-c2cccs2)nn1-c1cccc(Cl)c1	-17	8	2	0	7	4	·	·
O=C(COC(=O)c1ccc[n+]([O-])c1)Nc1ccc(Cl)cc1[N+](=O)[O-]	·	·	·	·	·	4	·	·
CCOC(=O)CC(=O)CSc1ccc2nnc(-c3cccc(F)c3)n2n1	-24	3	3	9	27	7	·	·

Source: PubChem (several laboratories)
